ChEMBL document CHEMBL1133660, “A potential melanoma tracer: synthesis, radiolabeling, and biodistribution in mice of a new nitridotechnetium bis(aminothiol) derivative pharmacomodulated by a N-(diethylaminoethyl)benzamide” (J Med Chem, 2000)

Assays:
[1] = (§1) Partition coefficient (logP); assay type: physicochemical; conditions: octanol/water
Outline: (§2)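 Partition between octanol and pH 7.4 Tris buffer, reported as log P.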

[2] = as §1; assay type: physicochemical; conditions: octanol/water; outline: as §2; remark: listed apart in the source
Mus musculus [3] = organism: Mus musculus; test: Tissue biodistribution of the syn isomer in the B16 murine melanoma tumor in mice at 1 hour; assay type: ADME, organism-based; conditions: in vivo
Outline: (§3)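 Male C57BL/6 J1 co mice given 5 × 10^5 viable B16 melanoma cells subcutaneously; tumors palpable after 10 days. 0.74 MBq 99mTc-labeled complex injected iv via tail vein. n = 3 per time point; sacrifice by exsanguination at 5 min, 15 min, 1, 3, 6 and 24 h. Tissues weighed and γ-counted; results as % injected dose/gram of tissue.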

Mus musculus [4] = organism: Mus musculus; test: Tissue biodistribution of the syn isomer in the B16 murine melanoma tumor in mice at 24 hours; assay type: ADME, organism-based; conditions: in vivo; outline: as §3
Mus musculus [5] = organism: Mus musculus; test: Tissue biodistribution of the syn isomer in the B16 murine melanoma tumor in mice at 3 hours; assay type: ADME, organism-based; conditions: in vivo; outline: as §3
Mus musculus [6] = organism: Mus musculus; test: Tissue biodistribution of the syn isomer in the B16 murine melanoma tumor in mice at 6 hours; assay type: ADME, organism-based; conditions: in vivo; outline: as §3
[7] = Tumor / liver ratio observed after 3 hours of injection; assay type: ADME, tissue-based
[8] = Tumor / liver ratio observed after 6 hours of injection; assay type: ADME
[9] = Tumor / liver ratio observed after 1 hour of injection; assay type: ADME, tissue-based
[10] = Tumor / liver ratio observed after 24 hours of injection; assay type: ADME, tissue-based

| Compound | logP [1] | logP [2] | ID/g (Mus musculus [3]) [%] | ID/g (Mus musculus [4]) [%] | ID/g (Mus musculus [5]) [%] | ID/g (Mus musculus [6]) [%] | Tumor/liver ratio [7] | Tumor/liver ratio [8] | Tumor/liver ratio [9] | Tumor/liver ratio [10] |
| --- | --- | --- | --- | --- | --- | --- | --- | --- | --- | --- |
| CCN(CC)CCNC(=O)c1ccc(COCC(CNCC(C)(C)S)NCC(C)(C)S)cc1 (stereo not drawn) | -0.3 | -0.45 |  |  |  |  |  |  |  |  |
| CCN(CC)CCNC(=O)c1ccc([125I])cc1 |  |  | 6.75 | 0.79 | 3.85 | 3.53 | 1.05 | 3.71 | 1.12 | 4.94 |
| (TcN-BAT)nitridotechnetium complex of bis(aminoethanethiol) |  |  | 0.75 | 0.04 | 0.2 | 0.11 | 0.1 | 0.1 | 0.18 | 0.06 |
